Laboratory results reported in ChEMBL document CHEMBL1141286, “Benzochromenones from the marine crinoid Comantheria rotula inhibit hypoxia-inducible factor-1 (HIF-1) in cell-based reporter assays and differentially suppress the growth of certain tumor cell lines” (J Nat Prod, 2007).

Experiments:
MCF7 = assay: Growth inhibition of human MCF7 cells; assay type: functional
PC-3 = assay: Growth inhibition of human PC3 cells; assay type: functional
786-0 = assay: Growth inhibition of human 786-0 cells; assay type: functional
OVCAR-5 = assay: Growth inhibition of human OVACAR5 cells; assay type: functional
UO-31 = assay: Growth inhibition of human UO31 cells; assay type: functional
T47D = assay: Growth inhibition of human T47D cells; assay type: functional
NCI-H23 = assay: Growth inhibition of human NCI-H23 cells; assay type: functional
CAKI-1 = assay: Growth inhibition of human CAKI1 cells; assay type: functional
[1] = Inhibition of 1,10-phenanthroline-induced HIF1 activation in T47D cells by TK-luciferase assay; assay type: cell-based; settings: Homo sapiens
Method in brief: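 HIF-1 reporter (pHRE-TK-Luc) assays in transfected PC-3 or T47D cells; HIF-1 induced by hypoxia or by the hypoxia mimetic 1,10-phenanthroline (10 μM); compounds at half-log concentrations; luciferase activity measured; IC50 from experiments in triplicate.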

HCT-15 = assay: Growth inhibition of human HCT15 cells; assay type: functional
TK-10 = assay: Growth inhibition of human TK10 cells; assay type: functional
ACHN = assay: Growth inhibition of human ACHN cells; assay type: functional
UACC-257 = assay: Growth inhibition of human UACC257 cells; assay type: functional
COLO 205 = assay: Growth inhibition of human COLO205 cells; assay type: functional
SNB-19 = assay: Growth inhibition of human SNB19 cells; assay type: functional
NCI-H522 = assay: Growth inhibition of human NCI-H522 cells; assay type: functional
SF-268 = assay: Growth inhibition of human SF268 cells; assay type: functional
SK-MEL-2 = assay: Growth inhibition of human SK-MEL2 cells; assay type: functional
Malme-3M = assay: Growth inhibition of human MALME-3M cells; assay type: functional
SK-OV-3 = assay: Growth inhibition of human SK-OV3 cells; assay type: functional
[2] = read-out: Log LC50 (the source's name) (converted)

SMILES: CCCc1cc(=O)c2c(O)c3c(OC)cc(O)cc3cc2o1
- GI50 (MCF7): 25.1 µM
- LC50 (MCF7): > 100 µM
- TGI (MCF7; read-out: Log TGI (converted)): 60.3 µM
- GI50 (PC-3): 20.4 µM
- LC50 (PC-3): > 100 µM
- TGI (PC-3; read-out: Log TGI (converted)): 67.6 µM
- GI50 (786-0): 25.1 µM
- LC50 (786-0): > 100 µM
- TGI (786-0; read-out: Log TGI (converted)): > 100 µM
- GI50 (OVCAR-5): 25.1 µM
- LC50 (OVCAR-5): > 100 µM
- TGI (OVCAR-5; read-out: Log TGI (converted)): 60.3 µM
- GI50 (UO-31): 16.2 µM
- LC50 (UO-31): > 100 µM
- TGI (UO-31; read-out: Log TGI (converted)): 42.7 µM
- GI50 (T47D): 20.9 µM
- LC50 (T47D): > 100 µM
- TGI (T47D; read-out: Log TGI (converted)): 93.3 µM
- GI50 (NCI-H23): 22.4 µM
- CC50 (NCI-H23; [2]): > 100 µM
- TGI (NCI-H23; read-out: Log TGI (converted)): 49 µM
- GI50 (CAKI-1): 30.2 µM
- LC50 (CAKI-1): > 100 µM
- TGI (CAKI-1; read-out: Log TGI (converted)): > 100 µM
- IC50 [1]: 0.6 µM
- GI50 (HCT-15): 15.1 µM
- CC50 (HCT-15; [2]): > 100 µM
- TGI (HCT-15; read-out: Log TGI (converted)): 40.7 µM
- GI50 (TK-10): 30.2 µM
- LC50 (TK-10): > 100 µM
- TGI (TK-10; read-out: Log TGI (converted)): > 100 µM
- GI50 (ACHN): 22.4 µM
- CC50 (ACHN; [2]): > 100 µM
- TGI (ACHN; read-out: Log TGI (converted)): 64.6 µM
- GI50 (UACC-257): 27.5 µM
- LC50 (UACC-257): > 100 µM
- TGI (UACC-257; read-out: Log TGI (converted)): 56.2 µM
- GI50 (COLO 205): 25.1 µM
- CC50 (COLO 205; [2]): > 100 µM
- TGI (COLO 205; read-out: Log TGI (converted)): 50.1 µM
- GI50 (SNB-19): 32.4 µM
- LC50 (SNB-19): 100 µM
- TGI (SNB-19; read-out: Log TGI (converted)): 100 µM
- GI50 (NCI-H522): > 100 µM
- CC50 (NCI-H522; [2]): 41.7 µM
- TGI (NCI-H522; read-out: Log TGI (converted)): 15.1 µM
- GI50 (SF-268): 20.4 µM
- LC50 (SF-268): > 100 µM
- TGI (SF-268; read-out: Log TGI (converted)): 58.9 µM
- GI50 (SK-MEL-2): 18.6 µM
- LC50 (SK-MEL-2): 91.2 µM
- TGI (SK-MEL-2; read-out: Log TGI (converted)): 40.7 µM
- GI50 (Malme-3M): 25.1 µM
- CC50 (Malme-3M; [2]): 100 µM
- TGI (Malme-3M; read-out: Log TGI (converted)): 64.6 µM
- GI50 (SK-OV-3): 32.4 µM
